One series deals with HL-60. Kind of series: Antiproliferative activity against human HL60 cells after 72 hrs by MTT reduction assay. It counts as functional, cell-based. The note with it: HL-60, 72 h. The gist of the method:
(§1)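 MTT reduction assay; adherent lines left to adhere overnight, suspension lines (HL-60, K562) seeded on the day. […] Incubation was 72 h at 37°C, with MTT added for the last 4 h. OD read at 545 nm (reference 690 nm). IC50 from 100(A0-A)/A0=50; means ± SD of 3 independent experiments.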
A general note: Formazan colour is commonly taken as a measure of viable cells.

Series [1] deals with PBMC. The series is described as follows: Induction of apoptosis in human PBMC assessed as necrotic cells at 600 ug/ml after 24 hrs by propidium iodide staining-based flow cytometric method (reference value: 1%). It counts as cell-based.
The subject of series [2] is Mus musculus. Kind of series: In vivo induction of tumor-reactive immune response in C57BL/6 mouse allografted with mouse B16-F1 cells assessed as splenocyte-mediated NK-sensitive mouse YAC-1 cell lysis at 300 ug, ip administered every other day up to day 29 measured on day 29 post last dose by flow cytometric method (reference value: 1.2 to 1.7). It counts as functional. The gist of the method: (§2)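 Male C57BL/6 mice (6-8 wk) were injected sc in the right flank with 10⁵ B16.F1 cells in PBS on day 0. From day 11, when tumors were palpable, they received ip doses in 200 µL PBS every other day (8 doses; 5 mice/group). On day 29, splenocytes were co-cultured unstimulated with targets at E:T 100:1 for 6 h at 37°C. CD107a/b MFI was read by flow cytometry, 2 mice/group tested individually.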

In series [3] the test system is PBMC. The series is described as follows: Induction of apoptosis in human PBMC assessed as early apoptotic cells at 500 ug/ml after 24 hrs by propidium iodide staining-based flow cytometric method (reference value: 0.1%). Type of series: cell-based. (In general: In flow cytometry, cells or beads pass a laser one at a time.)
In series [4] the test system is PBMC. Kind of series: Induction of apoptosis in human PBMC assessed as late apoptotic cells at 600 ug/ml after 24 hrs by propidium iodide staining-based flow cytometric method (reference value: 0.6%). Type of series: cell-based.
Series [5] relates to Mus musculus. Kind of series: In vivo induction of tumor-reactive immune response in C57BL/6 mouse allografted with mouse B16-F1 cells assessed as splenocyte-mediated mouse WEHI 164 cell lysis at 300 ug, ip administered every other day up to day 29 measured on day 29 post last dose by flow cytometric method (reference value: 1.2 to 1.6). Type of series: functional. The method, boiled down: as §2

For series [6], the system named is B16-F1. Kind of series: Antitumor activity against mouse B16-F1 cells allografted in C57BL/6 mouse assessed as tumor volume at 600 ug, ip administered every other day up to day 29 measured on day 29 post last dose (reference value: 2.83 cm'3). It counts as functional. The gist of the method: (§3)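 Male C57BL/6 mice, 6-8 weeks old, received 10^5 B16.F1 cells sc in the right flank on day 0. From day 11 (palpable tumors), 5 mice/group were randomized and given ip doses in 200 µL PBS every other day, 8 doses in total, up to day 29. Control group received PBS. Tumors were measured by caliper every two days; volume = 1/2(length × width²).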

In series [7] the test system is B16-F1. Kind of series: Induction of apoptosis in mouse B16-F1 cells assessed as early apoptotic cells at 283.90 uM after 48 hrs by propidium iodide staining-based flow cytometric method (reference value: 0.2%). Type of series: functional.
Series [8] relates to B16-F1. Kind of series: Induction of apoptosis in mouse B16-F1 cells assessed as necrotic cells at 283.90 uM after 24 hrs by propidium iodide staining-based flow cytometric method (reference value: 0.4%). It counts as functional.
The test system of series [9] is PBMC. Kind of series: Induction of apoptosis in human PBMC assessed as early apoptotic cells at 150 ug/ml after 24 hrs by propidium iodide staining-based flow cytometric method (reference value: 0.1%). It counts as cell-based.
For series [10], the system named is B16-F1. The series is described as follows: Induction of apoptosis in mouse B16-F1 cells assessed as necrotic cells at 283.90 uM after 48 hrs by propidium iodide staining-based flow cytometric method (reference value: 1%). It counts as functional.
The test system of the next series is HeLa. The series is described as follows: Antiproliferative activity against human HeLa cells after 72 hrs by MTT reduction assay. Type of series: functional, cell-based. The method, boiled down: as §1
The test system of series [11] is B16-F1. The series is described as follows: Antitumor activity against mouse B16-F1 cells allografted in ip dosed C57BL/6 mouse assessed as tumor growth inhibition administered every other day up to day 29 measured on day 29 post last dose. Type of series: functional, organism-based. The gist of the method: as §3
Series [12] can be described thus: Antiproliferative activity against human FM3 cells after 72 hrs by MTT reduction assay. It counts as functional, cell-based. The method, boiled down: as §1
In series [13] the test system is Mus musculus. The series is described as follows: In vivo induction of tumor-reactive immune response in C57BL/6 mouse allografted with mouse B16-F1 cells assessed as splenocyte-mediated NK-sensitive mouse YAC-1 cell lysis at 600 ug, ip administered every other day up to day 29 measured on day 29 post last dose by flow cytometric method (reference value: 1.2 to 1.7). Type of series: functional. The method, boiled down: as §2

In another series the test system is K562. Kind of series: Antiproliferative activity against human K562 cells after 72 hrs by MTT reduction assay. Type of series: functional, cell-based. The note with it: K562, 72 h. The gist of the method:
as §1

Structures are written as SMILES.

For `C/C=C1/[C@H](O[C@@H]2O[C@H](CO)[C@@H](O)[C@H](O)[C@H]2O)OC=C(C(=O)OC)[C@H]1CC(=O)OCCc1ccc(O)c(O)c1` [OLEUROPEIN], the IC50 was 54.3 µM in the series on HL-60, 265 to 276 µM in the series on HeLa, 269 to 275 µM in series [12] and 64.7 µM in the series with K562. The Activity in the series with PBMC [1] stood at 16.4%; in the series with PBMC [3], 3.1%; in the series on PBMC [4], 12.4%; in the series on B16-F1 [6], 2.33 cm3; in the series with B16-F1 [7], 13.6%; in the series on B16-F1 [8] it was 2.1%. For the same compound, the Activity stood at 0.8% with PBMC [9] and 4.2% in the series on B16-F1 [10]. The Flu intensity is on record as 2.3 - 2.7 in the series with Mus musculus [2], 1.1 - 1.3 in the series on Mus musculus [5] and 2.9 - 3.3 in the series with Mus musculus [13]. In the series on B16-F1 [11], the TGI entry was “Dose-dependent effect”.

For orientation: IC50 means the concentration needed to halve the response being measured.

Source of the values: ChEMBL document CHEMBL4130342, “New semi-synthetic analogs of oleuropein show improved anticancer activity in vitro and in vivo” (Eur J Med Chem, 2017).
